Active and inactive are the calls of the source. The rule behind the calls is not given here.
Key:
[1] = target: Insulin-like growth factor 1 receptor (Homo sapiens, UniProt P08069); assay: Inhibition of IGF1R (unknown origin)
MDA-MB-453 = assay: Antiproliferative activity against human MDA-MB-453 cells assessed as inhibition of cell viability incubated for 3 to 5 days by Celltiter-Glo luminescent assay; format: functional, cell-based
Calu-6 = assay: Antiproliferative activity against human Calu-6 cells assessed as inhibition of cell viability incubated for 3 to 5 days by Celltiter-Glo luminescent assay; format: functional, cell-based
SKM-1 = assay: Antiproliferative activity against human SKM-1 cells assessed as inhibition of cell viability incubated for 3 to 5 days by Celltiter-Glo luminescent assay; format: functional, cell-based
[2] = target: Calcium/calmodulin-dependent protein kinase kinase 2 (Homo sapiens, UniProt Q96RR4); assay: Inhibition of CAMKK2 (unknown origin)
LuCaP-77 CR cell [3] = conditions: Homo sapiens, dose 100.0 mg/kg, time 7.0 day
NCI-H441 = assay: Antiproliferative activity against human NCI-H441 cells assessed as inhibition of cell viability incubated for 3 to 5 days by Celltiter-Glo luminescent assay; format: functional, cell-based
MM1.S = assay: Antiproliferative activity against human MM1.S cells assessed as inhibition of cell viability incubated for 3 to 5 days by Celltiter-Glo luminescent assay; format: functional, cell-based
[4] = target: Serine/threonine-protein kinase 16 (Homo sapiens, UniProt O75716); assay: Inhibition of STK16 (unknown origin)
JVM-2 = assay: Antiproliferative activity against human JVM-2 cells assessed as inhibition of cell viability incubated for 3 to 5 days by Celltiter-Glo luminescent assay; format: functional, cell-based
[5] = target: Macrophage colony-stimulating factor 1 receptor (Homo sapiens, UniProt P07333); assay: Inhibition of CSF1R (unknown origin)
[6] = target: T1, CREB-binding protein/Histone acetyltransferase p300 (Homo sapiens, UniProt Q09472+Q92793); assay: Inhibition of p300/CBP in human 22Rv1 cells assessed as reduction in H3K18Ac level incubated for 3 hrs by Hoechst 33342 staining based high content microscopy analysis; format: cell-based
How it was run: (§1)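 Cells received an 8-point half-log dilution series from 10 µM. They were then fixed in 10% formaldehyde (10 min, RT), permeabilised with 0.1% Triton X-100 and blocked with 1% BSA for 1 h. Primary antibodies were applied overnight at 4 °C, followed by Alexa488 anti-rabbit, Alexa555 anti-mouse and Hoechst 33342 for 1 h. Fifteen fields per well were imaged and average mean intensity taken. EC50 came from a sigmoidal fit.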

[7] = target: Serine/threonine-protein kinase B-raf (Homo sapiens, UniProt P15056); assay: Inhibition of B-Raf (unknown origin)
CWR22R = assay: Antiproliferative activity against human 22Rv1 cells assessed as inhibition of cell viability incubated for 3 to 5 days by Celltiter-Glo luminescent assay; format: functional, cell-based
MOLT-4 = assay: Antiproliferative activity against human MOLT-4 cells assessed as inhibition of cell viability incubated for 3 to 5 days by Celltiter-Glo luminescent assay; format: functional, cell-based
[8] = target: Bromodomain-containing protein 4 (Homo sapiens, UniProt O60885); assay: Inhibition of BRD4 (unknown origin)
NCI-H1373 = assay: Antiproliferative activity against human NCI-H1373 cells assessed as inhibition of cell viability incubated for 3 to 5 days by Celltiter-Glo luminescent assay; format: functional, cell-based
HCC1187 = assay: Antiproliferative activity against human HCC1187 cells assessed as inhibition of cell viability incubated for 3 to 5 days by Celltiter-Glo luminescent assay; format: functional, cell-based
[9] = Half life in CB17 SCID mouse xenografted with LuCaP-77 CR cell at 100 mg/kg, ip administered for 7 days; format: ADME, organism-based; conditions: in vivo, time 7 day
LuCaP-77 CR cell [10] = conditions: Homo sapiens, dose 100.0 mg/kg, time 7.0 day; remark: listed apart in the source
GA-10 = assay: Antiproliferative activity against human GA-10 cells assessed as inhibition of cell viability incubated for 3 to 5 days by Celltiter-Glo luminescent assay; format: functional, cell-based
EOL1 = assay: Antiproliferative activity against human EOL-1 cells assessed as inhibition of cell viability incubated for 3 to 5 days by Celltiter-Glo luminescent assay; format: functional, cell-based
LuCaP-77 CR cell [11] = conditions: Homo sapiens, dose 100.0 mg/kg, time 7.0 day; remark: listed apart in the source
NCI-H146 = assay: Antiproliferative activity against human NCI-H146 cells assessed as inhibition of cell viability incubated for 3 to 5 days by Celltiter-Glo luminescent assay; format: functional, cell-based
[12] = target: Vascular endothelial growth factor receptor 1 (Homo sapiens, UniProt P17948); assay: Inhibition of Flt1 (unknown origin)
CAL-120 = assay: Antiproliferative activity against human CAL-120 cells assessed as inhibition of cell viability incubated for 3 to 5 days by Celltiter-Glo luminescent assay; format: functional, cell-based
SU-DHL-8 = assay: Antiproliferative activity against human SU-DHL-8 cells assessed as inhibition of cell viability incubated for 3 to 5 days by Celltiter-Glo luminescent assay; format: functional, cell-based
NCI-H1836 = assay: Antiproliferative activity against human NCI-H1836 cells assessed as inhibition of cell viability incubated for 3 to 5 days by Celltiter-Glo luminescent assay; format: functional, cell-based
Ramos = assay: Antiproliferative activity against human Ramos cells assessed as inhibition of cell viability incubated for 3 to 5 days by Celltiter-Glo luminescent assay; format: functional, cell-based
NCI-H661 = assay: Antiproliferative activity against human NCI-H661 cells assessed as inhibition of cell viability incubated for 3 to 5 days by Celltiter-Glo luminescent assay; format: functional, cell-based
SET-2 = assay: Antiproliferative activity against human SET2 cells assessed as inhibition of cell viability incubated for 3 to 5 days by Celltiter-Glo luminescent assay; format: functional, cell-based
[13] = target: Casein kinase I isoform alpha (Homo sapiens, UniProt P48729); assay: Inhibition of Ck1alpha1 (unknown origin)
[14] = target: T1, CREB-binding protein/Histone acetyltransferase p300; assay: Inhibition of p300/CBP in human 22Rv1 cells assessed as reduction in H3K18Ac level incubated for 1 hr by Hoechst 33342 staining based high content microscopy analysis; format: cell-based; how it was run: as §1
[15] = Half life in CB17 SCID mouse xenografted with LuCaP-77 CR cell at 50 mg/kg, ip administered for 7 days; format: ADME, organism-based; conditions: in vivo, time 7 day
BT-20 = assay: Antiproliferative activity against human BT-20 cells assessed as inhibition of cell viability incubated for 3 to 5 days by Celltiter-Glo luminescent assay; format: functional, cell-based
[16] = target: T1, CREB-binding protein/Histone acetyltransferase p300; assay: Inhibition of p300/CBP in human 22Rv1 cells assessed as reduction in H3K27Ac level incubated for 24 hrs by Hoechst 33342 staining based high content microscopy analysis; format: cell-based; how it was run: as §1
[17] = target: Dual specificity mitogen-activated protein kinase kinase 1 (Homo sapiens, UniProt Q02750); assay: Inhibition of MEK1 (unknown origin)
[18] = target: Mitogen-activated protein kinase 9 (Homo sapiens, UniProt P45984); assay: Inhibition of JNK2 (unknown origin)
NCI-H1930 = assay: Antiproliferative activity against human NCI-H1930 cells assessed as inhibition of cell viability incubated for 3 to 5 days by Celltiter-Glo luminescent assay; format: functional, cell-based
[19] = target: Death-associated protein kinase 3 (Homo sapiens, UniProt O43293); assay: Inhibition of ZIPK (unknown origin)

T1 sequence (Q09472 whole entry, looked up): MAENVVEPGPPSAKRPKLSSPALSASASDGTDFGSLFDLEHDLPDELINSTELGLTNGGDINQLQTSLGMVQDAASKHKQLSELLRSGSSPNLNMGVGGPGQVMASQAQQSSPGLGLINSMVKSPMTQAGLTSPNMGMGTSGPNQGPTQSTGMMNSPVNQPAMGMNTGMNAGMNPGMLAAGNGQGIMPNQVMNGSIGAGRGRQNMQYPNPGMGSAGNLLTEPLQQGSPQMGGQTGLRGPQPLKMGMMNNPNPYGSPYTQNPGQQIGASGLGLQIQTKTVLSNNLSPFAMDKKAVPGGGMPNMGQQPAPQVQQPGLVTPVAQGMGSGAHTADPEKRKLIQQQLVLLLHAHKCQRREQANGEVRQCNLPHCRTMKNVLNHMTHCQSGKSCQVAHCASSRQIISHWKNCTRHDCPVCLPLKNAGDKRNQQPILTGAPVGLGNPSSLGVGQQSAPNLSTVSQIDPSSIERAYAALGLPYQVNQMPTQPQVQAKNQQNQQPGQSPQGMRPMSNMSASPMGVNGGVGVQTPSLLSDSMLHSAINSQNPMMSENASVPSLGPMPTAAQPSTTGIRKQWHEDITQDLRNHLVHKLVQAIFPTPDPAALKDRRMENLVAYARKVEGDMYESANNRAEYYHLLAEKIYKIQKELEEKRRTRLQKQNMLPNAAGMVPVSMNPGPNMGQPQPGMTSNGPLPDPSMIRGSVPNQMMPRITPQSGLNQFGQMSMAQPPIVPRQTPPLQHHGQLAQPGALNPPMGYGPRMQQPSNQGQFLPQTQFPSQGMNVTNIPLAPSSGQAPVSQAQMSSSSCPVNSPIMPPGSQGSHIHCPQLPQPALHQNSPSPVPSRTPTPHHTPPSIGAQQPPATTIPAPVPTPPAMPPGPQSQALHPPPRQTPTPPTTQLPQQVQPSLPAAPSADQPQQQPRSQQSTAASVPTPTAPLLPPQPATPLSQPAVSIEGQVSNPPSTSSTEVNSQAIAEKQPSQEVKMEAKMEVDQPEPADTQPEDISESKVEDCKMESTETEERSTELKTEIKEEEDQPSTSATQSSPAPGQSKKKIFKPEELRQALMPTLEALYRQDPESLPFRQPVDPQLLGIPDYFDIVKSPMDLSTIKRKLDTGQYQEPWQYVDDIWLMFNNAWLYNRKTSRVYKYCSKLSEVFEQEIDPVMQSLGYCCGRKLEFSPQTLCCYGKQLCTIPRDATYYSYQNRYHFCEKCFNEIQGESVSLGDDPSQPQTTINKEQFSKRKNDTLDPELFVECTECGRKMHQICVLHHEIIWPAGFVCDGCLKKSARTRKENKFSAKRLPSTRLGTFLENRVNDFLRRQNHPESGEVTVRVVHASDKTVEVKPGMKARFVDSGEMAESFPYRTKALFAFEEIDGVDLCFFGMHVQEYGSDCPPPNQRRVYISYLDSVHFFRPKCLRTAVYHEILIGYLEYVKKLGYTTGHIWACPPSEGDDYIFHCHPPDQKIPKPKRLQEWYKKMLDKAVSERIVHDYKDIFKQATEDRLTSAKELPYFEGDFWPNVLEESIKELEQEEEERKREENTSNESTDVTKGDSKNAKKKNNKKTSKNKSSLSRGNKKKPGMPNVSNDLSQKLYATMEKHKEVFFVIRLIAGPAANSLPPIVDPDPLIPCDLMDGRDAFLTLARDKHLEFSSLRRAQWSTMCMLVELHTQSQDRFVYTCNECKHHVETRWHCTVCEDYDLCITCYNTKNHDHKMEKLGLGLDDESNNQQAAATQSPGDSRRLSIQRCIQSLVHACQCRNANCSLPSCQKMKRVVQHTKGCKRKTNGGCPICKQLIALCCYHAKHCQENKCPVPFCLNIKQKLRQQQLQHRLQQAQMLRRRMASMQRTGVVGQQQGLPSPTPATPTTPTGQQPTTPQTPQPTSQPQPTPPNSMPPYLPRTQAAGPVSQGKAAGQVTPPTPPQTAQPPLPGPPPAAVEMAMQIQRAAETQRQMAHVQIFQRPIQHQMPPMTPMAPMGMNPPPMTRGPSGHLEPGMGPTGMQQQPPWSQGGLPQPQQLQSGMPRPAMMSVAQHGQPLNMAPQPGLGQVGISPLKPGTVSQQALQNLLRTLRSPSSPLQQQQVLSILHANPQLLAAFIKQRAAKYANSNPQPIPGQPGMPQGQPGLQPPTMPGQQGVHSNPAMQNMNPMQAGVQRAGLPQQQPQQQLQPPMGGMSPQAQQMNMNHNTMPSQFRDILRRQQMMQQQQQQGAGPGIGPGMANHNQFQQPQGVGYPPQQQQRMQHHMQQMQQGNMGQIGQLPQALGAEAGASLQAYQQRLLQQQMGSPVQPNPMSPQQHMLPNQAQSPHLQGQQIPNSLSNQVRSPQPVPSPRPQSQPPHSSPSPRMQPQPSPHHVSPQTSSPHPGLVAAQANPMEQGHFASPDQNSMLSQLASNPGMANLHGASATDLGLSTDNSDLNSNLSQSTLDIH
T1 sequence (Q92793 whole entry, looked up): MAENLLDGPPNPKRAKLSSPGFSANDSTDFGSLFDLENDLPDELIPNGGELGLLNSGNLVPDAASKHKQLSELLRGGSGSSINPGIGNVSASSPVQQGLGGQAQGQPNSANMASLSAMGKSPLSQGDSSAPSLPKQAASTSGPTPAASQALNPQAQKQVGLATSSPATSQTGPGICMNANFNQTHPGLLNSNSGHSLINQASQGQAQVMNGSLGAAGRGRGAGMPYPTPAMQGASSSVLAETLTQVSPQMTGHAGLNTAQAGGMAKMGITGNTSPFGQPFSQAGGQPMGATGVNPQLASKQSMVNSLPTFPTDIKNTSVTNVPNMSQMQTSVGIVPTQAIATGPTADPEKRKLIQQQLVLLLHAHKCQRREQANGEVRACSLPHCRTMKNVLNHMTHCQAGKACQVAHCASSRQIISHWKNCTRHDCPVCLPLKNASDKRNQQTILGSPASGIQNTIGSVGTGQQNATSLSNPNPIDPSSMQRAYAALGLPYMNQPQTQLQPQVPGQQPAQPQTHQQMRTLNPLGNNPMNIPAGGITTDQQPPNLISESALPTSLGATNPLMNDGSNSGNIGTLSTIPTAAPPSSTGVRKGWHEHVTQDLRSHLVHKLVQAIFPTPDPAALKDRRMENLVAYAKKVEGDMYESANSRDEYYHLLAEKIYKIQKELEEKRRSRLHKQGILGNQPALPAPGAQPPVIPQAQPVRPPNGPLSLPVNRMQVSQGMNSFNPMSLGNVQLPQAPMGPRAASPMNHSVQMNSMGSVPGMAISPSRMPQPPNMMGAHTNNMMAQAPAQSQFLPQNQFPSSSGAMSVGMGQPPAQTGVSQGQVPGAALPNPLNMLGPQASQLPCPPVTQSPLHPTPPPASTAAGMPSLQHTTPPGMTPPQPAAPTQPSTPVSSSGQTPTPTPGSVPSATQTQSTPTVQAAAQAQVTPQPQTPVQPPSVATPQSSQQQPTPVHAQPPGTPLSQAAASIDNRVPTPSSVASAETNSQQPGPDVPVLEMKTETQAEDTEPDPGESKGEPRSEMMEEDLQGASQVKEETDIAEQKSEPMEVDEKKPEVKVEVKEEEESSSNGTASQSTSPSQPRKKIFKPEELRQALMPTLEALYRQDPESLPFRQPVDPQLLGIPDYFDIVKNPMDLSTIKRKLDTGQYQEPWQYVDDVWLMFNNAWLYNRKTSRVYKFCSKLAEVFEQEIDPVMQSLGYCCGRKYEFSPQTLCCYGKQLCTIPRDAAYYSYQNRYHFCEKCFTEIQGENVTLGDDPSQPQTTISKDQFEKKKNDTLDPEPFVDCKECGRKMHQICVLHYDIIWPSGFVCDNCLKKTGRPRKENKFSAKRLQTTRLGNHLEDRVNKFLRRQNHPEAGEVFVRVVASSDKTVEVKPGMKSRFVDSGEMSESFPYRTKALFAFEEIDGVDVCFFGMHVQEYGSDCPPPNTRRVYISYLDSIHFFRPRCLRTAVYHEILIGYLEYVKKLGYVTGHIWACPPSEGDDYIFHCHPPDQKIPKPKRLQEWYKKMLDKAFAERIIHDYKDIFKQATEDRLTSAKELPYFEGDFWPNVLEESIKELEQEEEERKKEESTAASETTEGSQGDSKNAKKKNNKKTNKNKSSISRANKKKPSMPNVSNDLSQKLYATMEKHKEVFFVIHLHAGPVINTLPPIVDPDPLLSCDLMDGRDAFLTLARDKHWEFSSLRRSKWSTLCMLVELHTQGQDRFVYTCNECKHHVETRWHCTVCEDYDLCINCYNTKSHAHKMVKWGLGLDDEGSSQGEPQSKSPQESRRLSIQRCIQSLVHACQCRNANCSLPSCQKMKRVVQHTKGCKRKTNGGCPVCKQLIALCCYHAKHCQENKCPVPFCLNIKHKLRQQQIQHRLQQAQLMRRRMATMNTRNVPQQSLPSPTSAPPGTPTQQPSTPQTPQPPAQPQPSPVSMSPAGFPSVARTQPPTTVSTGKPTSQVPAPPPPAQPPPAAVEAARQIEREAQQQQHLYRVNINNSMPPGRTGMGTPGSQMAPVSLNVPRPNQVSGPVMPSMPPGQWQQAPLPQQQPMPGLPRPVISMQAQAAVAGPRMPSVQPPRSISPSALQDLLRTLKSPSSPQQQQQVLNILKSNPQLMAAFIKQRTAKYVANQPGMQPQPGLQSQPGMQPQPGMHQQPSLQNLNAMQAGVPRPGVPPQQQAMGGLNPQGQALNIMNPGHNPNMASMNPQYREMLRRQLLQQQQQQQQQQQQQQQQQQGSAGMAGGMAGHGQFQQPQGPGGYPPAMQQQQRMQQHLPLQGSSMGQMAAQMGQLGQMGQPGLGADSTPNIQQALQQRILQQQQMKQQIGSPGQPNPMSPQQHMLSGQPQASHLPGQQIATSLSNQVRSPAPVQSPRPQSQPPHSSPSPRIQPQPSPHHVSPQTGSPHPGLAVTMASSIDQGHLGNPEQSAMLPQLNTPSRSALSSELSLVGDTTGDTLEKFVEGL
Chain of Serine/threonine-protein kinase 16 (O75716 whole entry): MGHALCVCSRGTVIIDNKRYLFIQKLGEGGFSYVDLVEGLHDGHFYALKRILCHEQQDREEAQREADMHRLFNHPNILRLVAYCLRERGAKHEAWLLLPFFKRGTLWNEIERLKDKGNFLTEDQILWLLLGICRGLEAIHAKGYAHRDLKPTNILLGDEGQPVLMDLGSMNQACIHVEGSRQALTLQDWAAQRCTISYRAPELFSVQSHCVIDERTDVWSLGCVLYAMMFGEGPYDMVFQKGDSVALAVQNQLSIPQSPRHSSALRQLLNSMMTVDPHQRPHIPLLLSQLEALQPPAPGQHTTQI

With `CNC(=O)Nc1ccc2c(c1)CC[C@@]21OC(=O)N(CC(=O)N(Cc2ccc(F)cc2)[C@@H](C)C(F)(F)F)C1=O` [A-485] as the compound, how does the IC50 [1] read?
Its IC50 is > 10 µM.

What about the EC50 (MDA-MB-453) of the same compound?
Its EC50 is 1.87 µM.

And the EC50 (Calu-6)?
The EC50 was 8.57 µM.

What about the EC50 (SKM-1) of the same compound?
The EC50 was 1.34 µM.

What about the IC50 [2] of the same compound?
Its IC50 is > 10 µM.

What about the inhibition (LuCaP-77 CR cell [3]) of the same compound?
The inhibition was “Active”.

What about the EC50 (NCI-H441) of the same compound?
The EC50 was > 10 µM.

And the EC50 (MM1.S)?
The EC50 was 0.18 µM.

What about the IC50 [4] of the same compound?
The IC50 was > 10 µM.

And the EC50 (JVM-2)?
Its EC50 is > 10 µM.

And the IC50 [5]?
Its IC50 is > 10 µM.

What about the INH [6] of the same compound?
Its INH is 1.14 µM.

What about the IC50 [7] of the same compound?
The IC50 was > 10 µM.

What about the EC50 (CWR22R) of the same compound?
Its EC50 is 0.32 µM.

What about the EC50 (MOLT-4) of the same compound?
Its EC50 is > 10 µM.

And the IC50 [8]?
The IC50 was > 10 µM.

And the EC50 (NCI-H1373)?
Its EC50 is 2.34 µM.

And the EC50 (HCC1187)?
Its EC50 is > 10 µM.

What about the half-life [9] of the same compound?
The half-life was 1.7 h.

What about the inhibition (LuCaP-77 CR cell [10]) of the same compound?
The inhibition was “inactive”.

And the EC50 (GA-10)?
The EC50 was 1.06 µM.

What about the EC50 (EOL1) of the same compound?
The EC50 was > 10 µM.

What about the inhibition (LuCaP-77 CR cell [11]) of the same compound?
Its inhibition is “inactive”.

And the EC50 (NCI-H146)?
The EC50 was 0.4 µM.

And the IC50 [12]?
The IC50 was > 10 µM.

And the EC50 (CAL-120)?
Its EC50 is > 10 µM.

And the EC50 (SU-DHL-8)?
The EC50 was 0.54 µM.

What about the EC50 (NCI-H1836) of the same compound?
Its EC50 is > 10 µM.

What about the EC50 (Ramos) of the same compound?
Its EC50 is 0.93 µM.

And the EC50 (NCI-H661)?
The EC50 was 7.66 µM.

What about the EC50 (SET-2) of the same compound?
Its EC50 is 2.01 µM.

What about the IC50 [13] of the same compound?
The IC50 was > 10 µM.

And the INH [14]?
Its INH is 2.39 µM.

And the half-life [15]?
Its half-life is 1.9 h.

What about the EC50 (BT-20) of the same compound?
The EC50 was 0.34 µM.

What about the INH [16] of the same compound?
The INH was 0.47 µM.

What about the IC50 [17] of the same compound?
The IC50 was > 10 µM.

And the IC50 [18]?
Its IC50 is > 10 µM.

And the EC50 (NCI-H1930)?
The EC50 was > 10 µM.

And the IC50 [19]?
The IC50 was > 10 µM.

Source: ChEMBL document CHEMBL5649168, “Discovery of a selective catalytic p300/CBP inhibitor that targets lineage-specific tumours” (Nature, 2017)
